Measured values reported in ChEMBL document CHEMBL1649560, “Beta-lactamase-mediated beta-lactam resistance in Campylobacter species: prevalence of Cj0299 (bla OXA-61) and evidence for a novel beta-Lactamase in C. jejuni” (2009).
Converted amounts (≈) assume the structure as drawn.

Key:
Assay type in all cases: functional
[1] = system: Campylobacter coli; experiment: Antibacterial activity against Campylobacter coli by NCCLS agar doubling dilution method
Method in brief: (§1)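 MICs by agar doubling dilution following the NCCLS (CLSI) Campylobacter Working Group procedure, applied to ampicillin- and amoxicillin-resistant isolates from UK chicken flocks (2000–2006). C. jejuni NCTC 11168 and C. coli NCTC 11366 served as control strains. Resistance was called at an ampicillin cutoff of 8 μg/ml. Other agents were judged against Enterobacteriaceae guidelines (BSAC, CLSI).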

[2] = system: Campylobacter jejuni; experiment: Antibacterial activity against Campylobacter jejuni isolate P338 harboring blaOXA-61::cat gene by NCCLS agar doubling dilution method
Method in brief: (§2)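 Agar doubling dilution MICs (NCCLS/CLSI Campylobacter Working Group method) against Cj0299-inactivated mutants. Mutants were made by transforming the C. jejuni isolate with pCI and selecting on Mueller-Hinton agar with 10 μg/ml chloramphenicol for 3–5 days. Chromosomal insertion was confirmed by PCR with Cj0299 and cat primers.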

[3] = system: Campylobacter jejuni; experiment: Antibacterial activity against Campylobacter jejuni by NCCLS agar doubling dilution method; method in brief: as §1
[4] = system: Campylobacter jejuni; experiment: Antibacterial activity against bla gene-negative and nitrocefin reaction-negative beta-lactamase harboring Campylobacter jejuni isolate P835 by NCCLS agar doubling dilution method
Method in brief: (§3)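 MICs of β-lactams by agar doubling dilution following the NCCLS (CLSI) Campylobacter Working Group procedure, with C. jejuni NCTC 11168 and C. coli NCTC 11366 as controls. Isolates were from UK poultry flocks. β-Lactamase status was set by Cj0299 PCR (281-bp amplimer) and by a nitrocefin colour change of sonicated lysate within 5 min, or within 30 min on repeat.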

[5] = system: Campylobacter jejuni; experiment: Antibacterial activity against Campylobacter jejuni isolate P270 harboring blaOXA-61::cat gene by NCCLS agar doubling dilution method
[6] = system: Campylobacter jejuni; experiment: Antibacterial activity against bla gene-positive and nitrocefin reaction-positive beta-lactamase harboring Campylobacter jejuni isolate P1093 by NCCLS agar doubling dilution method; method in brief: as §3
[7] = system: Campylobacter jejuni; experiment: Antibacterial activity against bla gene-positive and nitrocefin reaction-negative beta-lactamase harboring Campylobacter jejuni isolate P1698 by NCCLS agar doubling dilution method; method in brief: as §3
[8] = system: Campylobacter jejuni; experiment: Antibacterial activity against bla gene-positive and nitrocefin reaction-positive beta-lactamase harboring Campylobacter jejuni isolate P286 by NCCLS agar doubling dilution method
Method in brief: (§4)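 MICs by agar doubling dilution per the NCCLS (now CLSI) Campylobacter Working Group method. Isolates came from UK chicken flocks (feces, ceca or farm environment), 2000–2006. C. jejuni NCTC 11168 and C. coli NCTC 11366 served as control strains. The ampicillin resistance cutoff was 8 μg/ml; BSAC/CLSI Enterobacteriaceae guidelines were used for other agents.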

[9] = system: Campylobacter jejuni; experiment: Antibacterial activity against bla gene-negative and nitrocefin reaction-positive beta-lactamase harboring Campylobacter jejuni isolate P843 by NCCLS agar doubling dilution method; method in brief: as §3
[10] = system: Campylobacter jejuni; experiment: Antibacterial activity against bla gene-negative and nitrocefin reaction-negative beta-lactamase harboring Campylobacter jejuni isolate P850 by NCCLS agar doubling dilution method; method in brief: as §3
[11] = system: Campylobacter jejuni; experiment: Antibacterial activity against bla gene-positive and nitrocefin reaction-positive beta-lactamase harboring Campylobacter jejuni isolate P338 by NCCLS agar doubling dilution method; method in brief: as §4
[12] = system: Campylobacter jejuni; experiment: Antibacterial activity against bla gene-positive and nitrocefin reaction-positive beta-lactamase harboring Campylobacter jejuni isolate P790 by NCCLS agar doubling dilution method; method in brief: as §4
[13] = system: Campylobacter jejuni; experiment: Antibacterial activity against bla gene-positive and nitrocefin reaction-positive beta-lactamase harboring Campylobacter jejuni isolate P285 by NCCLS agar doubling dilution method; method in brief: as §4
[14] = system: Campylobacter jejuni; experiment: Antibacterial activity against bla gene-positive and nitrocefin reaction-positive beta-lactamase harboring Campylobacter jejuni isolate P1650 by NCCLS agar doubling dilution method; method in brief: as §3
[15] = system: Campylobacter jejuni; experiment: Antibacterial activity against bla gene-positive and nitrocefin reaction-positive beta-lactamase harboring Campylobacter jejuni isolate P1618 by NCCLS agar doubling dilution method; method in brief: as §3
[16] = system: Campylobacter jejuni; experiment: Antibacterial activity against bla gene-positive and nitrocefin reaction-positive beta-lactamase harboring Campylobacter jejuni isolate P1730 by NCCLS agar doubling dilution method; method in brief: as §4
[17] = system: Campylobacter coli; experiment: Antibacterial activity against bla-positive and beta-lactamase-weakly positive Campylobacter coli isolate P1627 by NCCLS agar doubling dilution method; method in brief: as §4
[18] = system: Campylobacter jejuni; experiment: Antibacterial activity against bla gene-positive and nitrocefin reaction-positive beta-lactamase harboring Campylobacter jejuni isolate P316 by NCCLS agar doubling dilution method; method in brief: as §4
[19] = system: Campylobacter coli; experiment: Antibacterial activity against bla gene-positive and nitrocefin reaction-positive beta-lactamase harboring Campylobacter coli isolate P321 by NCCLS agar doubling dilution method; method in brief: as §3
[20] = system: Campylobacter jejuni; experiment: Antibacterial activity against bla gene-negative and nitrocefin reaction-negative beta-lactamase harboring Campylobacter jejuni isolate P1962 by NCCLS agar doubling dilution method; method in brief: as §3
[21] = system: Campylobacter jejuni; experiment: Antibacterial activity against bla gene-negative and nitrocefin reaction-positive beta-lactamase harboring Campylobacter jejuni isolate P854 by NCCLS agar doubling dilution method; method in brief: as §3
[22] = system: Campylobacter jejuni; experiment: Antibacterial activity against bla gene-positive and nitrocefin reaction-negative beta-lactamase harboring Campylobacter jejuni NCTC 11168 by NCCLS agar doubling dilution method; method in brief: as §3
[23] = system: Campylobacter jejuni; experiment: Antibacterial activity against bla gene-positive and nitrocefin reaction-negative beta-lactamase harboring Campylobacter jejuni isolate P1699 by NCCLS agar doubling dilution method; method in brief: as §3
[24] = system: Campylobacter coli; experiment: Antibacterial activity against bla gene-positive and nitrocefin reaction-positive beta-lactamase harboring Campylobacter coli isolate P1826 by NCCLS agar doubling dilution method; method in brief: as §3
[25] = system: Campylobacter jejuni; experiment: Antibacterial activity against bla gene-positive and nitrocefin reaction-positive beta-lactamase harboring Campylobacter jejuni isolate P305 by NCCLS agar doubling dilution method; method in brief: as §4
[26] = system: Campylobacter jejuni; experiment: Antibacterial activity against Campylobacter jejuni isolate P1093 harboring blaOXA-61::cat gene by NCCLS agar doubling dilution method; method in brief: as §2

Compound: CO/N=C(\C(=O)N[C@@H]1C(=O)N2C(C(=O)O)=C(COC(C)=O)CS[C@H]12)c1csc(N)n1 [CEFOTAXIME]
- MIC50 [1]: 4 µg/mL (≈ 8.78 µM)
- MIC90 [1]: 8 µg/mL (≈ 17.6 µM)
- MIC [2]: 8 µg/mL (≈ 17.6 µM)
- MIC50 [3]: 4 µg/mL (≈ 8.78 µM)
- MIC90 [3]: 8 µg/mL (≈ 17.6 µM)
- MIC [4]: 4 µg/mL (≈ 8.78 µM)
- MIC [5]: 2 µg/mL (≈ 4.39 µM)
- MIC [6]: 8 µg/mL (≈ 17.6 µM)
- MIC [7]: 4 µg/mL (≈ 8.78 µM)
- MIC [8]: 8 µg/mL (≈ 17.6 µM)
- MIC [9]: 4 µg/mL (≈ 8.78 µM)
- MIC [10]: 8 µg/mL (≈ 17.6 µM)
- MIC [11]: 8 µg/mL (≈ 17.6 µM)
- MIC [12]: 4 µg/mL (≈ 8.78 µM)
- MIC [13]: 8 µg/mL (≈ 17.6 µM)
- MIC [14]: 4 µg/mL (≈ 8.78 µM)
- MIC [15]: 16 µg/mL (≈ 35.1 µM)
- MIC [16]: 4 µg/mL (≈ 8.78 µM)
- MIC [17]: 4 µg/mL (≈ 8.78 µM)
- MIC [18]: 4 µg/mL (≈ 8.78 µM)
- MIC [19]: 4 µg/mL (≈ 8.78 µM)
- MIC [20]: 1 µg/mL (≈ 2.2 µM)
- MIC [21]: 4 µg/mL (≈ 8.78 µM)
- MIC [22]: 2 µg/mL (≈ 4.39 µM)
- MIC [23]: 4 µg/mL (≈ 8.78 µM)
- MIC [24]: 2 µg/mL (≈ 4.39 µM)
- MIC [25]: 4 µg/mL (≈ 8.78 µM)
- MIC [26]: 4 µg/mL (≈ 8.78 µM)

Compound: CCN1CCN(C(=O)N[C@@H](C(=O)N[C@@H]2C(=O)N3[C@@H]2SC(C)(C)[C@@H]3C(=O)O)c2ccccc2)C(=O)C1=O [PIPERACILLIN]
- MIC [1]: 512 µg/mL (≈ 989 µM)
- MIC50 [1]: 512 µg/mL (≈ 989 µM)
- MIC90 [1]: 512 µg/mL (≈ 989 µM)
- MIC [2]: 8 µg/mL (≈ 15.5 µM)
- MIC50 [3]: ≥ 512 µg/mL
- MIC90 [3]: > 512 µg/mL
- MIC [4]: > 256 µg/mL
- MIC [5]: 8 µg/mL (≈ 15.5 µM)
- MIC [6]: 128 µg/mL (≈ 247 µM)
- MIC [7]: > 512 µg/mL
- MIC [8]: > 256 µg/mL
- MIC [9]: > 256 µg/mL
- MIC [10]: > 256 µg/mL
- MIC [11]: > 256 µg/mL
- MIC [12]: 128 µg/mL (≈ 247 µM)
- MIC [13]: > 256 µg/mL
- MIC [14]: > 512 µg/mL
- MIC [15]: > 512 µg/mL
- MIC [16]: > 512 µg/mL
- MIC [17]: 512 µg/mL (≈ 989 µM)
- MIC [18]: > 256 µg/mL
- MIC [19]: > 256 µg/mL
- MIC [20]: > 256 µg/mL
- MIC [21]: > 256 µg/mL
- MIC [22]: 512 µg/mL (≈ 989 µM)
- MIC [23]: 256 µg/mL (≈ 495 µM)
- MIC [24]: 512 µg/mL (≈ 989 µM)
- MIC [25]: > 256 µg/mL
- MIC [26]: 16 µg/mL (≈ 30.9 µM)

Compound: C[C@@H](O)[C@H]1C(=O)N2C(C(=O)O)=C(SCCNC=N)C[C@H]12 [IMIPENEM ANHYDROUS]
- MIC50 [1]: 0.06 µg/mL (≈ 0.2 µM)
- MIC90 [1]: 0.12 µg/mL (≈ 0.401 µM)
- MIC [2]: 0.03 µg/mL (≈ 0.1 µM)
- MIC50 [3]: 0.03 µg/mL (≈ 0.1 µM)
- MIC90 [3]: 0.06 µg/mL (≈ 0.2 µM)
- MIC [4]: 0.06 µg/mL (≈ 0.2 µM)
- MIC [5]: 0.03 µg/mL (≈ 0.1 µM)
- MIC [6]: 0.12 µg/mL (≈ 0.401 µM)
- MIC [7]: 0.06 µg/mL (≈ 0.2 µM)
- MIC [8]: 0.25 µg/mL (≈ 0.835 µM)
- MIC [9]: 0.06 µg/mL (≈ 0.2 µM)
- MIC [10]: 0.06 µg/mL (≈ 0.2 µM)
- MIC [11]: 0.06 µg/mL (≈ 0.2 µM)
- MIC [12]: 0.12 µg/mL (≈ 0.401 µM)
- MIC [13]: 0.015 µg/mL (≈ 0.0501 µM)
- MIC [14]: 0.06 µg/mL (≈ 0.2 µM)
- MIC [15]: 0.015 µg/mL (≈ 0.0501 µM)
- MIC [16]: 0.015 µg/mL (≈ 0.0501 µM)
- MIC [17]: 0.12 µg/mL (≈ 0.401 µM)
- MIC [18]: 0.06 µg/mL (≈ 0.2 µM)
- MIC [19]: 0.12 µg/mL (≈ 0.401 µM)
- MIC [20]: 0.015 µg/mL (≈ 0.0501 µM)
- MIC [21]: 0.06 µg/mL (≈ 0.2 µM)
- MIC [22]: 0.03 µg/mL (≈ 0.1 µM)
- MIC [23]: 0.03 µg/mL (≈ 0.1 µM)
- MIC [24]: 0.03 µg/mL (≈ 0.1 µM)
- MIC [25]: 0.06 µg/mL (≈ 0.2 µM)
- MIC [26]: 0.12 µg/mL (≈ 0.401 µM)
